Series [1] can be described thus: Brain-to-plasma ratio after 2 hrs in rat. It is filed as ADME. The method, boiled down:
(§1)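 Male Sprague-Dawley rats given 1.0 mg/kg iv by tail vein, formulated at 1 mg/mL in TWEEN 80:EtOH:water (10:23:67). Sampled at 0.25, 1, 2 and 4 h (n = 3 per time point). Plasma and brain levels measured by LC–MS/MS and expressed as the brain/plasma ratio.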

The nature of series [2]: Brain-to-plasma ratio after 1 hr in rat. It is filed as ADME. The method, boiled down: as §1
Series [3] is described as follows: (§2) Brain-to-plasma ratio after 4 hrs in rat. Format: ADME. The method, boiled down: as §1
Series [4] in a line: Half life in rat. Format: ADME. The settings on record: in vivo. The method, boiled down: (§3)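 Male Sprague–Dawley rats dosed 1.0 mg/kg iv via an implanted cannula (n = 1 or 2) and 2.0 mg/kg po by gavage (n = 3). Both doses were formulated at 1 mg/mL in TWEEN 80:EtOH:water (10:23:67). Plasma drug levels were measured by LC–MS/MS after protein precipitation, and PK parameters were derived. AUC was normalised to dose.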

The target in series [5] is T1, Cannabinoid receptor 1 (Homo sapiens, UniProt P21554). The series can be described thus: Effective concentration against human recombinant cannabinoid receptor type 1 expressed in Chinese Hamster Ovary (CHO) cells. Format: cell-based. In a few lines: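 Functional assay on recombinant human CB1 receptor expressed in CHO cells, run in the presence of forskolin.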

In series [6] the target is T1, Cannabinoid receptor 1. The series is described as follows: biochemical. It is filed as cell-based, CHO.
Series [7] in a line: Volume distribution at steady state in rat. Format: ADME, organism-based. As to conditions: in vivo, read-out: Vdss. In a few lines:
as §3

The nature of series [8]: Brain-to-plasma ratio after 0.25 hrs in rat. It is filed as ADME. The method, boiled down: as §1
A short description of series [9]: Oral bioavailability in rat. It is filed as ADME, organism-based. The settings on record: in vivo. The method, boiled down:
as §3

Series [10] in a line: Normalised area under the concentration time curve in rat. Format: ADME. In a few lines: as §3
Series [11] in a line: Plasma clearance in rat. Format: ADME, organism-based. The settings on record: read-out: Clp. In a few lines:
as §3

Series [12] can be described thus: as §2. The settings on record: read-out: B/P. It is filed as ADME, cell-free. In a few lines:
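Male Sprague-Dawley rats were given 1.0 mg/kg iv via the tail vein, formulated at 1 mg/mL in TWEEN 80:EtOH:water (10:23:67). Three rats were used at each time point (0.25, 1, 2 and 4 h). Brain and plasma concentrations were measured by LC–MS/MS, and the brain-to-plasma ratio was taken at each time.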

Molecules are shown by their SMILES.

T1 sequence (P21554 whole entry): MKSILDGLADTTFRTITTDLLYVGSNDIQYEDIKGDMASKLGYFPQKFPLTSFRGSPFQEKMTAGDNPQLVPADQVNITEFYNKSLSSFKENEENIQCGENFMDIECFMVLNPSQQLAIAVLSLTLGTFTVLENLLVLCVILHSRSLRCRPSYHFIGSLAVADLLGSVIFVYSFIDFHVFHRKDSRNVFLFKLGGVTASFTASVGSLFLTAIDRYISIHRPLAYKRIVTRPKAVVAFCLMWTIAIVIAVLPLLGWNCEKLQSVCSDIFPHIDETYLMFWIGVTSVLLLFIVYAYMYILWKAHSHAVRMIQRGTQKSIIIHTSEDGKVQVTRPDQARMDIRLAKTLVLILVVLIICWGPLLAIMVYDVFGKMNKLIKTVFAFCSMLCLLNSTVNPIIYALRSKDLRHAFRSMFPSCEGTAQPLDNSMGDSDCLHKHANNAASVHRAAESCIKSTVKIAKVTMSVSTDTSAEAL

As for `Cn1c(C(=O)NC2CCCCC2)nc(-c2ccc(Cl)cc2Cl)c1-c1ccc(Cl)cc1`, the Kp at 2 h in series [1] amounted to 1.3. In series [2], the Kp at 1 h is 2.1. Moreover, the Kp at 4 h in series [3] turned out to be 2.6. For the same compound, the half-life in [4] was 1.9 h. Further, the EC50 in [5] worked out at 18 nM. Moreover, half-maximal inhibition in series [6] (IC50) required 4 nM. In series [7], the Vd came to 1.9 L/kg. Moreover, the Kp at 0.25 h in [8] turned out to be 0.8. For the same compound, in series [9], the bioavailability turned out to be 30%. Further, the AUC nom in series [10] worked out at 1.8 µM·kg·h/mg. Besides, in series [11], the clearance was 20 mL/min/kg. `Cc1ccc(-c2nc(C(=O)NC3CCCCC3)n(C)c2-c2ccc(C)cc2)cc1` yielded a half-inhibitory concentration (IC50) in series [6] of 900 nM. This lies in the sub-micromolar range. Still for that read-out and setting: under `O=C(NN1CCCCC1)c1nc(-c2ccc(Cl)cc2)c(-c2ccc(Cl)cc2Cl)o1` stands 470 nM.

Consider `Cn1c(C(=O)NN2CCCCC2)nc(-c2ccc(Cl)cc2)c1-c1ccc(Cl)cc1Cl`, for which, in [6], the concentration for half-maximal inhibition (IC50) worked out at 190 nM. As to `O=C(NN1CCCCC1)c1nc(-c2ccc(Cl)cc2Cl)c(-c2ccc(Cl)cc2)o1`, the midpoint of inhibition in [6], the IC50, lay at 260 nM. On the same count and under the same terms, under `O=C(NC1CCCCC1)c1nc(-c2ccc(Cl)cc2Cl)c(-c2ccc(Cl)cc2Cl)o1` stands 70 nM; under `O=C(NC1CCCCC1)c1nc(-c2ccc(Cl)cc2)c(-c2ccc(Cl)cc2)o1`, 500 nM; under `Cn1c(C(=O)NC(C)(C)C)nc(-c2ccc(Cl)cc2)c1-c1ccc(Cl)cc1`, 900 nM. Same read-out and setting: the same measure for `Cn1c(C(=O)NN2CCCCC2)nc(-c2ccccc2)c1-c1ccccc1`: 1900 nM. As to `O=C(NC1CCCCC1)c1nc(-c2ccc(Cl)cc2Cl)c(-c2ccc(Cl)cc2)o1`, inhibition in series [6] was half-maximal at 80 nM (IC50). Still for that read-out and setting: under `Cn1c(C(=O)NN2CCCCC2)nc(-c2ccc(Cl)cc2Cl)c1-c1ccc(Cl)cc1Cl` stands 16 nM. Still for that read-out and setting: the same measure for `Cn1c(C(=O)Nc2ccccc2)nc(-c2ccc(Cl)cc2Cl)c1-c1ccc(Cl)cc1`: 60 nM; for `O=C(NC1CCCCC1)c1nc(-c2ccc(Cl)cc2)c(-c2ccc(Cl)cc2Cl)o1`: 1000 nM; for `O=C(NN1CCCCC1)c1nc(-c2ccc(Cl)cc2Cl)c(-c2ccc(Cl)cc2Cl)o1`: 200 nM. `Cn1c(C(=O)NC2CCCC2)nc(-c2ccc(Cl)cc2Cl)c1-c1ccc(Cl)cc1` returned an IC50 in series [6] of 17 nM. Against the preceding compound, the IC50 is about 12-fold lower.

In turn, `Cn1c(C(=O)NC2CCCCCC2)nc(-c2ccc(Cl)cc2Cl)c1-c1ccc(Cl)cc1` had a concentration for half-maximal inhibition (IC50) in [6] of 8 nM.

In the case of `CN(C(=O)c1nc(-c2ccc(Cl)cc2Cl)c(-c2ccc(Cl)cc2)n1C)C1CCCCC1`, in series [6], the IC50 stood at 70 nM.

With `Cn1c(C(=O)NC2CCCCC2)nc(-c2ccc(Cl)cc2)c1-c1ccc(Cl)cc1`, the 50% effective concentration (EC50) in series [5] turned out to be 500 nM. Besides, in series [6], the IC50 stood at 450 nM.

In series [6], `Cn1c(C(=O)N2CCCCC2)nc(-c2ccccc2)c1-c1ccccc1` registered an IC50 of 19000 nM. In series [6], `CCCCCCNC(=O)c1nc(-c2ccc(Cl)cc2)c(-c2ccc(Cl)cc2)n1C` had an IC50 of 540 nM. Consider `Cn1c(C(=O)NC2CCCCC2)nc(-c2ccc(Cl)cc2Cl)c1-c1ccc(Cl)cc1Cl`, for which the IC50 in [6] was found to be 5.2 nM.

`Cn1c(C(=O)NC2CCCCC2)nc(-c2ccc(Cl)cc2)c1-c1ccc(Cl)cc1Cl`: in series [6], the IC50 is 46 nM.

`Cn1c(C(=O)NN2CCCCC2)nc(-c2ccc(Cl)cc2Cl)c1-c1ccc(Cl)cc1`: the Kp at 2 h in [1] was determined as 2.9. The Kp at 1 h in series [2] was determined as 3.6. Further, in [4], the half-life was 2.4 h. In addition, the Kp at 4 h in [12] was 3.4. The EC50 in [5] was determined as 5 nM. This compound also came in with an IC50 in series [6] of 6.1 nM. Further, the Vd in series [7] was 3.7 L/kg. Further, the Kp at 0.25 h in [8] worked out at 3. The bioavailability in [9] is 50%. The AUC nom in series [10] is 1.3 µM·kg·h/mg. Moreover, the clearance in [11] was found to be 28 mL/min/kg. On to `Cn1c(C(=O)N2CCCCC2)nc(-c2ccc(Cl)cc2)c1-c1ccc(Cl)cc1`, for which inhibition in [6] was half-maximal at 1100 nM (IC50).

Regarding `Cn1c(C(=O)NN2CCCCC2)nc(-c2ccc(Cl)cc2)c1-c1ccc(Cl)cc1`, in series [5], the EC50 is 100 nM. The same compound registered a 50% inhibitory concentration (IC50) in series [6] of 260 nM. In turn, `O=C(NN1CCCCC1)c1nc(-c2ccc(Cl)cc2)c(-c2ccc(Cl)cc2)[nH]1` showed a 50% inhibitory concentration (IC50) in series [6] of 6000 nM. This lies in the single-digit micromolar range. Same read-out and setting: the same measure for `CCn1c(C(=O)NC2CCCCC2)nc(-c2ccc(Cl)cc2Cl)c1-c1ccc(Cl)cc1`: 4.1 nM.

As a reminder, the half-life is how long it takes for the measured level to halve. Lower therefore signals rapid decline. As a reminder, the EC50 is the concentration at which the effect is half-maximal. One may read the IC50 as the concentration at which inhibition is half-maximal. The low end stands for inhibition by little substance, the high end for a need for much substance. Usually bioavailability stands for the share of a dose that reaches the circulation, judged against a reference dose that is usually intravenous. A lower bioavailability goes with poor availability.

These data come from ChEMBL document CHEMBL1142014, “Synthesis and activity of 4,5-diarylimidazoles as human CB1 receptor inverse agonists” (Bioorg Med Chem Lett, 2005).
